# Tests used:
# Vero = experiment: Cytotoxicity against Vero cells after 72 hrs by MTT assay; format: cell-based; conditions: Chlorocebus sabaeus
# Outline: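 Vero cells were exposed to serially diluted compound up to 62.5 µg/mL for 72 h. Viability was read by cellular conversion of MTT to formazan (CellTiter 96 non-radioactive proliferation assay), and IC50 was derived.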
# [1] = tested on: Mycobacterium tuberculosis; experiment: Antimycobacterial activity against Mycobacterium tuberculosis H37Rv by agar dilution method; format: functional
# Outline: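 MIC was determined by agar dilution, in duplicate.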
# [2] = tested on: Mycolicibacterium smegmatis; experiment: Antimicrobial activity against Mycobacterium smegmatis by agar dilution method; format: functional
# Outline: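 Agar dilution against M. smegmatis ATCC 14468; MIC determined in duplicate.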
# [3] = Inhibition of Mycobacterium smegmatis DNA gyrase supercoiling activity; set-up: species or system Mycolicibacterium smegmatis
# Outline: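 Gyrase purified from M. smegmatis was preincubated with compound in DMSO (5% DMSO in reaction). 400 ng relaxed pUC18 was added in 35 mM Tris-HCl pH 7.5, 5 mM MgCl2, 25 mM K-glutamate, 2 mM spermidine, 2 mM ATP, BSA, tRNA and 5% glycerol, 1 h at 37 °C. Samples were heat-inactivated, run on 1% agarose in TAE, and ethidium-stained; IC50 was derived.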
SMILES,IC50 (Vero),MIC [1],MIC [2],IC50 [3]
CC1(C)COCN1c1nc2c(cc1[N+](=O)[O-])c(=O)c(C(=O)O)cn2C1CC1,167 µM,0.51 µM,4.17 µM,
O=C(O)c1cn(-c2ccc(F)cc2)c2nc(N3CCN(C(=O)C4COc5ccccc5O4)CC3)c([N+](=O)[O-])cc2c1=O (stereo not given),> 54.3 µM,10.9 µM,21.7 µM,
O=C(O)c1cn(-c2ccc(F)cc2)c2nc(N3CCN(C(c4ccccc4)c4ccc(Cl)cc4)CC3)c([N+](=O)[O-])cc2c1=O (stereo not given),102 µM,1.27 µM,5.09 µM,
CC(C)(C)n1cc(C(=O)O)c(=O)c2cc([N+](=O)[O-])c(N3CCN(C(c4ccccc4)c4ccc(Cl)cc4)CC3)nc21 (stereo not given),> 108 µM,1.35 µM,174 µM,
O=C(O)c1cn(C2CC2)c2nc(N3CCN(C(c4ccccc4)c4ccc(Cl)cc4)CC3)c([N+](=O)[O-])cc2c1=O (stereo not given),112 µM,5.59 µM,22.3 µM,
O=C(O)c1cn(-c2ccc(F)cc2)c2nc(N3CCC(O)(c4ccc(Cl)cc4)CC3)c([N+](=O)[O-])cc2c1=O,59.6 µM,2.89 µM,11.6 µM,
CC(C)(C)n1cc(C(=O)O)c(=O)c2cc([N+](=O)[O-])c(N3CCC(N4CCCCC4)CC3)nc21,> 137 µM,1.7 µM,6.84 µM,
O=C(O)c1cn(C2CC2)c2nc(N3CCC(n4c(=O)[nH]c5cc(Cl)ccc54)CC3)c([N+](=O)[O-])cc2c1=O,55.5 µM,2.97 µM,23.8 µM,
CC(C)(C)n1cc(C(=O)O)c(=O)c2cc([N+](=O)[O-])c(N3CCC(n4c(=O)[nH]c5cc(Cl)ccc54)CC3)nc21,57.7 µM,2.88 µM,11.5 µM,
O=C(O)c1cn(C2CC2)c2nc(N3CCC(O)(c4ccc(Cl)cc4)CC3)c([N+](=O)[O-])cc2c1=O,64.4 µM,6.46 µM,25.8 µM,
CCN(CC)C(=O)C1CCCN(c2nc3c(cc2[N+](=O)[O-])c(=O)c(C(=O)O)cn3C2CC2)C1 (stereo not given),> 137 µM,3.41 µM,109 µM,
CCN(CC)C(=O)C1CCCN(c2nc3c(cc2[N+](=O)[O-])c(=O)c(C(=O)O)cn3-c2ccc(F)cc2)C1 (stereo not given),> 122 µM,3.05 µM,12.2 µM,
CCN(CC)C(=O)C1CCCN(c2nc3c(cc2[N+](=O)[O-])c(=O)c(C(=O)O)cn3C(C)(C)C)C1 (stereo not given),> 132 µM,3.29 µM,106 µM,
O=C(O)c1cn(-c2ccc(F)cc2)c2nc(N3CCN(Cc4ccc5c(c4)OCO5)CC3)c([N+](=O)[O-])cc2c1=O,57.1 µM,11.4 µM,45.7 µM,
CC(C)(C)n1cc(C(=O)O)c(=O)c2cc([N+](=O)[O-])c(N3CCN(Cc4ccc5c(c4)OCO5)CC3)nc21,> 123 µM,1.53 µM,6.14 µM,
O=C(O)c1cn(-c2ccc(F)cc2)c2nc(N3CCC4(CC3)OCCO4)c([N+](=O)[O-])cc2c1=O,133 µM,6.65 µM,26.6 µM,
CC(C)(C)n1cc(C(=O)O)c(=O)c2cc([N+](=O)[O-])c(N3CCC4(CC3)OCCO4)nc21,144 µM,0.9 µM,3.61 µM,92.5 µM
CN1CCN(c2nc3c(cc2[N+](=O)[O-])c(=O)c(C(=O)O)cn3C2CC2)CC1c1ccccc1 (stereo not given),139 µM,6.96 µM,27.8 µM,
CC(C)(C)NC(=O)C1c2ccccc2CCN1c1nc2c(cc1[N+](=O)[O-])c(=O)c(C(=O)O)cn2C1CC1 (stereo not given),124 µM,3.09 µM,24.7 µM,
O=C(O)c1cn(C2CC2)c2nc(N3CCSCC3)c([N+](=O)[O-])cc2c1=O,166 µM,8.32 µM,33.2 µM,
CN1CCN(c2nc3c(cc2[N+](=O)[O-])c(=O)c(C(=O)O)cn3-c2ccc(F)cc2)CC1c1ccccc1 (stereo not given),124 µM,0.77 µM,3.09 µM,99.3 µM

# From ChEMBL document CHEMBL1138270, “Antimycobacterial activities of novel 1-(cyclopropyl/tert-butyl/4-fluorophenyl)-1,4-dihydro- 6-nitro-4-oxo-7-(substituted secondary amino)-1,8-naphthyridine-3-carboxylic acid” (J Med Chem, 2007)
